# From PubChem BioAssay
# Shown are actives, neighbours in structure and some others; about 1.8% of the full set was active somewhere.
# CHRM5 antagonist – CHRM5 antagonism in calcium assay; P08912; CHO-hM5 cells, Fluo-8 calcium fluorescence, ACh EC80; inhibition, % at 3 µM; 360,000 compounds, 0.59% hits; AID 624040;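 active means inhibition above a per-plate cutoff, the mean of that plate's test compounds plus 3 SD, cut at about 27% in these data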;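 further: 0% = acetylcholine EC80 with DMSO and 100% = DMSO without agonist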
# Target sequence (P08912 whole entry, looked up): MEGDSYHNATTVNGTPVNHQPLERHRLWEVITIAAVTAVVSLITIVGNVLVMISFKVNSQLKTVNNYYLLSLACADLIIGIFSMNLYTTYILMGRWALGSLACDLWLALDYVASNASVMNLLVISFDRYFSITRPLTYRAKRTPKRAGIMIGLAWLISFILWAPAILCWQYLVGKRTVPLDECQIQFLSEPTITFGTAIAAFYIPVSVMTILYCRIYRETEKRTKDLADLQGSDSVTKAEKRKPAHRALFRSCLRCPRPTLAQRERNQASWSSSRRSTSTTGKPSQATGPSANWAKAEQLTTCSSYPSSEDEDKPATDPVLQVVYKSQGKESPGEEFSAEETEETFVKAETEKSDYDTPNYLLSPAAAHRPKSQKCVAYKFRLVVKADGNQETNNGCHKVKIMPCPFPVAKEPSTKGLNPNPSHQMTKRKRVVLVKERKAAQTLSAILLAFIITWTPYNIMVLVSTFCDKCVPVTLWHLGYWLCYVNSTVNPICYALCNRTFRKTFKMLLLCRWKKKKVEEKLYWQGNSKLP
# M5 PAM – positive allosteric modulators of human muscarinic M5 receptor; CHO-K1 hM5, Fluo-8 calcium, ACh EC20 PAM; 0% = ACh EC20, 100% = ACh EC100; 360,000 compounds, 0.3% hits; activation, % at 3 µM; P08912; AID 624038;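 active means activation above the run cutoff, the mean activation of all test compounds plus 3 SD, cut at about 18% in these data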
#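 System: CHO-K1 hM5 cells. Reagent: acetylcholine, EC20 level. Compound dosing: single dose, 3 µM nominal final test concentration. Timing: Post-acetylcholine fluorescence recording 140 s. Detection: Fluo-8 calcium fluorescence. Read-out: % activation, ACh-normalized. Benchmarks: ACh EC20 and EC100 wells. Repeats: singlicate, one well per test compound.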
# CHRM4 agonist – agonists of human muscarinic M4 receptor (CHRM4); AID 624127; activation, % at 3 µM; 360,000 compounds, 0.14% hits; P08173; CHO-K1 hM4/Gqi5, Fluo-8 calcium fluorescence; vehicle 0%, full acetylcholine response 100%;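 active means activation above the run mean over all test wells plus 3 SD, cut at about 32% in these data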;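 further: peak over basal fluorescence ratio per well then scaled between controls; 0% = DMSO wells and 100% = acetylcholine at EC100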
# CHRM5 agonist – CHRM5 agonism in calcium assay. 360,000 compounds, 0.19% hits. P08912. activation, % at 3 µM. CHO-K1 hM5 cells, Fluo-8 calcium fluorescence; 0% DMSO wells, 100% maximal acetylcholine response;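 active means activation above the run's mean over test compounds plus 3 SD, cut at about 23% in these data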;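 further: signal is peak over basal fluorescence ratio across the kinetic read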
# CHRM4 antagonist – antagonists of human muscarinic M4 receptor (CHRM4); P08173; CHO-hM4 cells, ACh EC80, Fluo-8 calcium fluorescence; inhibition, % at 3 µM; 360,000 compounds, 0.73% hits; AID 624125;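 active means inhibition above its plate's cutoff, the mean inhibition of sample wells plus 3 SD, cut at about 27% in these data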;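 further: 0% = acetylcholine EC80 with DMSO and 100% = DMSO without agonist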
# M4 PAM – CHRM4 positive allosteric modulation; CHO-K1 hM4/Gqi5, Fluo-8 calcium fluorescence, ACh EC20; 0% = ACh EC20, 100% = maximal ACh; activation, % at 3 µM; 360,000 compounds, 0.4% hits;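 active means activation above its plate's cutoff, the mean activation of sample wells plus 3 SD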
# * = called active by the depositor; ! = not confirmed by another sample.
SMILES,CHRM5 antagonist,M5 PAM,CHRM4 agonist,CHRM5 agonist,CHRM4 antagonist,M4 PAM
CCCCNc1c(-c2ccc(OC)c(SC(C)CC)c2)nc2cc(C)ccn12 (stereo not drawn),8,-22,12,-4,31*!,-11
CCCc1cc2c(cc1N(C)S(=O)(=O)c1ccccc1)OCO2,28*,-12,-3,-3,5,0
CCC(=O)c1ccc(OC(=O)c2ccc(Br)o2)cc1,0,-7,33*,36*,1,-10
Cc1noc(NS(=O)(=O)c2ccc(NC(=O)/C=C/c3ccc(C(C)C)cc3)cc2)c1C,0,-2,0,-2,-3,5
CCOC(=O)CS(=O)(=O)c1nc(-c2ccccc2)cc(C(F)(F)F)n1,15,9,2,-11,38*,-8
N#Cc1cnn(-c2ccc(F)cc2)c1N,-16,19*,0,6,2,3
C[C@H](NC(=O)c1nc[nH]c1C(=O)NCC(=O)OCc1ccccc1)c1ccccc1,13,-32,24,3,28*,-14
CC1(C(=O)Nc2ccc3c(c2)OCO3)Cc2c(-c3cccc(C(F)(F)F)c3)ccnc2O1 (stereo not drawn),-3,-3,0,0,-9,-1
Cc1ccc(CN2CCNC(=O)C2CC(=O)NCC(F)(F)F)o1 (stereo not drawn),27*,-13,1,-4,-3,12
O=C(Nc1cccc(C(F)(F)F)c1)c1cccnn1,10,-4,1,-2,1,5
COC(=O)C[C@H]1CC[C@@H](NS(=O)(=O)c2ccc(C)cc2)[C@@H](CO)O1,-2,-1,3,3,-33,13
C=CC[C@H](CC(=O)N(CCO)Cc1ccccc1)C(=O)N[C@H](COC(=O)[C@@H](CC=C)CC(=O)OC(C)(C)C)Cc1c[nH]c2ccccc12,14,-21,14,4,27*,-4
NC(Cc1ccc(C(F)(F)F)cc1)c1csc(Nc2ccccn2)n1 (stereo not drawn),5,1,41*,5,-3,0
C#CCNC(=O)C[C@@H]1C[C@@]2(C(=O)OCC)CCCC=C2N(Cc2cccc3ccccc23)C1=O,-5,1,0,-2,-6,4
C/C(=N\Nc1c(F)c(F)c(Br)c(F)c1F)c1ccncc1,5,3,1,-11,-18,15*
CCOc1ccc(/C=C2\CCCc3c2nc2ccccc2c3C(=O)O)cc1OC,17,-24,78*,249*,16,-18
COC(=O)c1cc(NC(=O)Nc2ccccc2)ccc1Cl,31*,-19,25,8,-2,-21
COc1ccc(CCN2CC(C(=O)NC3CCOCC3)CCC2=O)cc1 (stereo not drawn),-8,5,2,-1,-13,2
Cc1ccc(CN2CCN(CCCn3cnc4c(OCc5ccccc5)ncnc43)CC2)cc1,15,-12,9,-1,33*,-16
O=C(c1cc(-c2ccco2)nc2ccccc12)N1CCCC(C(F)(F)F)C1 (stereo not drawn),4,2,3,2,-2,3
O=C(/C=C/c1cc2ccccc2o1)c1ccccc1O,5,-8,-1,-10,-12,8
O=C1CSC2(C(=O)N3CCCc4cccc2c43)N1c1cccc(C(F)(F)F)c1 (stereo not drawn),30*,-18,-2,-12,50*,-32
CN(C)c1ccc(-c2ccnc3c2CC(C)(C(=O)NCCC(F)(F)F)O3)cc1 (stereo not drawn),11,-2,-1,0,5,-3
COc1ccccc1NC(=O)c1ccc(NC(=O)COC(=O)C2(C)CC2(Cl)Cl)cc1 (stereo not drawn),29*,-19,16,2,8,-15
CCCN1CCC(=O)N(CCN=[N+]=[N-])CC1,5,2,1,5,-4,1
SMILES,CHRM5 antagonist,M5 PAM,CHRM4 agonist,CHRM5 agonist,CHRM4 antagonist,M4 PAM
O=C(NCc1ccccc1)c1ccc(F)c(F)c1,-15,6,4,1,2,20*
COCCn1c(N)c(N(Cc2ccccc2)C(=O)CSCC(=O)Nc2ccc(C)cc2)c(=O)[nH]c1=O,-10,8,1,-4,-8,7
COc1ccc(/C=N/N=C2/NC(=O)C(c3ccccc3)S2)c(OC)c1 (stereo not drawn),-6,18*,0,-7,1,13
CC(=C/c1ccccc1)/C=N/NC(=O)c1cccs1,3,-5,-1,-5,-3,-1
CC(=O)OCc1c(C(F)(F)F)nn(C)c1SCc1ccc(Cl)cc1,10,-21,-3,-8,56*,-24
CCCc1cc(=O)[nH]c2nnc(SCC(=O)Nc3cccc(NC(C)=O)c3)n12,9,-2,0,6,3,-1
O=C(C1CCN(S(=O)(=O)N2CCC3(CC2)OCCO3)CC1)N1CCc2ccccc2C1,-4,-2,6,5,-1,3
C#CCNC(=O)C1=C[C@H](c2ccccc2)[C@@H](CCCO)[C@H](OCC)O1,8,7,0,0,-5,16
COc1cccc(NC(=O)Cn2nc(Cc3cccnc3)c3ccccc3c2=O)c1,6,-9,0,-1,59*,-13
Cc1cccc(NC2=C(C#N)C(=O)NC3(CCCC3)S2)c1,-9,2,0,1,-26,15*
Cc1cccc(N2C(=O)CC(N3CCN(Cc4ccc5c(c4)OCO5)CC3)C2=O)c1 (stereo not drawn),16,18*,1,-3,-1,6
O=C(CCCc1ccccc1)NCCS(=O)(=O)N1CCN(c2ccccc2F)CC1,9,-10,11,1,-16,-1
Cc1ccc(C)c(OCCC(=O)OCC(=O)NCc2ccccc2)c1,1,1,1,-1,-1,-1
CC1CCCN(CCCNC(=O)c2nn(C)c3c2CS(=O)(=O)c2ccccc2-3)C1 (stereo not drawn),-3,3,1,-8,-17,8
CC1Oc2ccc(C#N)cc2N(Cc2ccccc2OC(F)(F)F)C1=O (stereo not drawn),-5,0,-2,-4,4,4
Cc1ccc(C)c(N2C(=O)CN=C2Nc2ccccc2Cl)c1,-12,14,1,0,0,22*
O=C(/C=C/c1ccccc1)NC(NC(=S)Nc1ccc(Cl)cc1)C(Cl)(Cl)Cl (stereo not drawn),15,-31,8,-3,10,-6
Cc1ccc(O)c(C(=O)c2cc(C#N)c(=O)n(-c3nccs3)c2)c1,32*,-17,57*,34*,26,-18
O=C(NCc1ccccc1)C1Cc2c(-c3ccc4c(c3)OCO4)ccnc2O1 (stereo not drawn),-12,6,3,-2,-14,11
O=C(NCCCN1CCC(Cc2ccccc2)CC1)c1ccc(CS(=O)c2ccccc2Cl)o1 (stereo not drawn),23,-19,7,-2,28*,-14
